Experiment [1] concerns the target Neurotensin receptor type 1 (Rattus norvegicus) (UniProt P20789). In words: Antagonist activity at rat NTS1 stably expressed in CHOK1 cells assessed as inhibition of NT-induced calcium release by FLIPR assay. It is filed as functional, cell-based. The following applies: CHO-K1. In a few lines: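 Rat NTS1 CHO-k1 cells, plated at 30000/well on the assay day. Cells were loaded with Calcium 5 dye (1:40 in HBSS, 20 mM HEPES, 2.5 mM probenecid, pH 7.4) for 45 min at 37 °C, then preincubated with compound for 15 min. […] Fluorescence (ex 485/em 525 nm) read for 60 s on FlexStation II; three-parameter logistic fit; at least three experiments in duplicate.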

The target in experiment [2] is T1, Neurotensin receptor type 2 (Rattus norvegicus) (UniProt Q63384).
T1 sequence (whole entry): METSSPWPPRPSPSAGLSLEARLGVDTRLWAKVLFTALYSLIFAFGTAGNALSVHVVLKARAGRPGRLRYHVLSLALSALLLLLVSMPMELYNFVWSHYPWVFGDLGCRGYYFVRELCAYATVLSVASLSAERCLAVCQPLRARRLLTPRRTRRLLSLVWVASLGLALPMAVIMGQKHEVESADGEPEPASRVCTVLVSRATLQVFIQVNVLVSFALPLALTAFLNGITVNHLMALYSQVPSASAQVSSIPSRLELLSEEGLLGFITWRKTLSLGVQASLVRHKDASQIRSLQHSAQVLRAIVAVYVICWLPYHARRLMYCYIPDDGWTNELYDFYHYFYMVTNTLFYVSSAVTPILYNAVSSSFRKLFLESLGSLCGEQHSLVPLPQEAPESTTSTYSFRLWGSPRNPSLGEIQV
Kind of experiment: Agonist activity at rat NTS2 stably expressed in CHOK1 cells assessed as induction of calcium release by FLIPR assay relative to SR142948a. It is filed as functional, cell-based. The conditions noted are these: CHO-K1. In a few lines:
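Rat NTS2 expressed in CHO-k1 cells, plated at 25000/well the day before the assay. Cells were loaded with Calcium 5 dye (1:20 in HBSS, 20 mM HEPES, 2.5 mM probenecid, pH 7.4) for 45 min at 37 °C, then pretreated with 10% DMSO added 1:10. Full-log compound dilutions were read on FLIPR Tetra every second for 100 s. Emax is expressed as % of the full-agonist standard; EC50 from a three-parameter logistic fit; at least three experiments in duplicate.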

In experiment [3] the target is T2, Neurotensin receptor type 2 (Rattus norvegicus, UniProt Q63384).
T2 sequence (Q63384 whole entry): T1 sequence (whole entry)
Kind of experiment: Agonist activity at rat NTS2 stably expressed in CHOK1 cells assessed as induction of calcium release by FLIPR assay. It is filed as functional, cell-based, CHO-K1.

Experiment [4] concerns the target T2, Neurotensin receptor type 2. Kind of experiment: Displacement of [125I]NT at rat NTS2 overexpressed in CHOK1 cells after 30 mins by gamma counting. It is filed as cell-based, CHO-K1. A general note: Loss of bound radioactivity is the signal in a displacement assay; it reports binding, not function.
For experiment [5], the target named is Neurotensin receptor type 1 (Rattus norvegicus, UniProt P20789). In words: Agonist activity at rat NTS1 stably expressed in CHOK1 cells assessed as induction of calcium release by FLIPR assay. It is filed as functional, cell-based. The conditions noted are these: cho-k1.
Neurotensin receptor type 1, sequence (P20789 whole entry): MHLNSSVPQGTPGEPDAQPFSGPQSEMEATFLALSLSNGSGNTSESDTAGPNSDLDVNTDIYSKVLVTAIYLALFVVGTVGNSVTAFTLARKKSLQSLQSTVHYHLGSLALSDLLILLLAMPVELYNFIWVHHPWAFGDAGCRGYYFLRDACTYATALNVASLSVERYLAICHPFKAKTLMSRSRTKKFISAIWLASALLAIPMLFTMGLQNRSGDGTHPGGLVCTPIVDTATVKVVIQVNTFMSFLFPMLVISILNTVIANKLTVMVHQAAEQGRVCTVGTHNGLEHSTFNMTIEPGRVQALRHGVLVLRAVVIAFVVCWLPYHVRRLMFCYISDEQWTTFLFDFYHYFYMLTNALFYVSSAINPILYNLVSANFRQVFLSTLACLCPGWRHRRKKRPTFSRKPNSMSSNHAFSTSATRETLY

Neurotensin receptor type 1 (Rattus norvegicus), sequence (P20789 whole entry): as above

In the case of `COc1ccccc1-c1cc(C(=O)NC2(C(=O)O)CCCCC2)nn1-c1cccc2ccccc12`, the Ke in experiment [1] was 7380 nM. For the same compound, the Emax (commonly the maximal effect, on the per cent scale that the assay sets) in experiment [2] amounted to 18%. Taken in the same sequence, the figures for `COc1ccccc1-c1cc(C(=O)N[C@H](C(=O)O)C2CCCCC2)nn1-c1ccnc2cc(Cl)ccc12` were 1680 nM and 25%. For the compound `COc1cccc(OC)c1-c1cc(C(=O)NC2C3CC4CC(C3)CC2C4)nn1-c1ccnc2cc(Cl)ccc12` (configuration not stated), the EC50 (usually the concentration giving half of the maximal effect) in experiment [3] (cho-k1) is “Not Active”. Regarding `COc1cccc(OC)c1-c1cc(C(=O)NC2(C(=O)O)CCCCC2)nn1-c1ccnc2cc(Cl)ccc12`, the Ke in experiment [1] is 157 nM. Besides, the Emax in experiment [2] turned out to be 78%. Taken in the same sequence, the figures for `COc1cccc(OC)c1-c1cc(C(=O)NC2(C(=O)O)CCCC2)nn1-c1ccnc2cc(Cl)ccc12` were 222 nM and 76%. Taken in the same sequence, the figures for `COc1ccccc1-c1cc(C(=O)NC2(C(=O)O)CCCCC2)nn1-c1ccnc2cc(Cl)ccc12` were 4550 nM and 35%.

For the compound `COc1cccc(OC)c1-c1cc(C(=O)N[C@H](C(=O)O)C2CCCCC2)nn1-c1ccnc2cc(Cl)ccc12`, the Ke in experiment [1] was 23 nM. Also, the Emax in experiment [2] was 86%.

Consider `COc1cccc(OC)c1-c1cc(C(=O)N[C@H](C(=O)O)C2CCCCC2)nn1-c1ccc(F)cc1`, for which the Ke in experiment [1] came to 3340 nM. Moreover, in experiment [2], the Emax was found to be 22%. Taken in the same sequence, the figures for `COc1ccccc1-c1cc(C(=O)N[C@H](C(=O)O)C2CCCCC2)nn1-c1cccc2ccccc12` were 1400 nM and 18%. Take `CC[C@H](C)[C@H](NC(=O)[C@H](Cc1ccc(O)cc1)NC(=O)[C@@H]1CCCN1C(=O)[C@H](CCCN=C(N)N)NC(=O)[C@@H](N)CCCN=C(N)N)C(=O)N[C@@H](CC(C)C)C(=O)O`: the EC50 result in experiment [3] (cho-k1) is reported as “Not Active”.

For `COc1cccc(OC)c1-c1cc(C(=O)NC2(C(=O)O)C3CC4CC(C3)CC2C4)nn1-c1ccnc2cc(Cl)ccc12` (configuration not stated) [REMINERTANT], the EC50 in experiment [3] (read-out: EC50) came out at 120 nM. For the same compound, the Emax in experiment [2] was 100%. In addition, affinity in experiment [4] was put at a Ki of 62 nM. For `COc1cccc(OC)c1-c1cc(C(=O)NC2(C(=O)O)CCCCCC2)nn1-c1ccnc2cc(Cl)ccc12`, the Ke in experiment [1] came to 42 nM. For the same compound, in experiment [2], the Emax stood at 89%. The corresponding values for `COc1cccc(OC)c1-c1cc(C(=O)NC2(C(=O)O)C3CC4CC(C3)CC2C4)nn1-c1ccc(F)cc1` (configuration not stated) are 191 nM and 34%. `COc1cccc(OC)c1-c1cc(C(=O)NC2(C(=O)O)CCCCC2)nn1-c1ccc(F)cc1`: the Emax in experiment [2] was 15%. On to `COc1ccc(OC)c(-c2cc(C(=O)N[C@H](C(=O)O)C3CCCCC3)nn2-c2ccnc3cc(Cl)ccc23)c1`, for which, in experiment [1], the Ke turned out to be 1280 nM. In addition, in experiment [2], the Emax was 19%.

As to `C[C@@H]1CN([C@H]2CC[C@](C#N)(c3ccc(F)cc3)CC2)CC[C@]1(C(=O)O)c1ccccc1` [LEVOCABASTINE], the EC50 entry in experiment [5] is reported as “Not Active”. For the same compound, the Emax in experiment [2] was found to be 16%. Consider `COc1cccc(OC)c1-c1cc(C(=O)NC2(C(=O)O)C3CC4CC(C3)CC2C4)nn1-c1ccc(C(=O)N(C)CCCN(C)C)cc1C(C)C` (configuration not stated), for which the EC50 in experiment [3] (read-out: EC50) was 20 nM. Also, in experiment [2], the Emax came to 100%. In addition, in experiment [4], the Ki (usually a measure of affinity in units of concentration, obtained from inhibition or displacement) was determined as 6 nM.

As for `O=C(N[C@H](C(=O)O)C1CCCCC1)c1cc(-c2c(F)cccc2F)n(-c2ccnc3cc(Cl)ccc23)n1`, the Emax in experiment [2] is 15%.

As to `CCc1c(C(=O)N[C@H](C(=O)O)C2CCCCC2)nn(-c2ccnc3cc(Cl)ccc23)c1-c1c(OC)cccc1OC`, the EC50 in experiment [3] (read-out: EC50) amounted to 94 nM. For the same compound, the Emax in experiment [2] stood at 15%. For the same compound, the Ki in experiment [4] is 1180 nM. For the compound `COc1cccc(OC)c1-c1cc(C(=O)NC2(C(=O)O)CCCCC2)nn1-c1cccc2ccccc12`, the Ke in experiment [1] was 230 nM. For the same compound, in experiment [2], the Emax came to 35%. Turning to `COc1ccc(-c2cc(C(=O)N[C@H](C(=O)O)C3CCCCC3)nn2-c2ccnc3cc(Cl)ccc23)c(OC)c1`, the Emax in experiment [2] was found to be 12%.

Regarding `COc1cccc(OC)c1-c1cc(C(=O)N[C@H](C(=O)O)C2CCCCC2)nn1-c1cccc2ccccc12`, in experiment [1], the Ke worked out at 58 nM. In experiment [2], the Emax is 45%.

The values above are taken from ChEMBL document CHEMBL3286167 (J Med Chem, 2014).
